Test results: PMC5030192 (International journal of pharmaceutics, 2016)
Converted amounts (≈) assume the structure as drawn. Blank lines part the entries; values can stand above or below the compound they belong to. Square brackets hold non-standard residues; d marks the D form. Peptide text beside a SMILES is read from it. Sar = CNCC(=O)O

Tests used:
MRP2 = MRP2 (Homo sapiens, UniProt Q92887); assay: [3H]-LPV cellular uptake in MDCK-MRP2 cells; type: cell-based
PHT1 = assay: [3H]-His uptake, interaction with peptide/histidine transporter; type: cell-based; details: 25µM; MDCK-MDR1, MDCK-MRP2, Caco-2
[1] = ref Patel, 2014, cited from earlier work
MDCKII-WT cells = assay: MTS based cytotoxicity assay
PepT1 = assay: [3H]-GlySar uptake, interaction with peptide transporter; type: cell-based
Outline: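 Monolayers grown to 80–90% confluency (6–7 days after seeding 3 × 10⁶ cells) were washed thrice in DPBS pH 7.4 at 37°C. They were then incubated 30 min at 37°C with [3H]-GlySar in DPBS plus test compound (25µM) or cold GlySar (10mM). Ice-cold stop wash, lysis in 0.1% Triton-X/0.3% NaOH overnight, scintillation counting; uptake normalised to protein. n=4, mean ± S.D., Student t-test.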

P-gp = P-gp (Homo sapiens, UniProt P08183); assay: [3H]-LPV cellular uptake in MDCK-MDR1 cells; type: cell-based
P-gp, sequence (P08183 whole entry): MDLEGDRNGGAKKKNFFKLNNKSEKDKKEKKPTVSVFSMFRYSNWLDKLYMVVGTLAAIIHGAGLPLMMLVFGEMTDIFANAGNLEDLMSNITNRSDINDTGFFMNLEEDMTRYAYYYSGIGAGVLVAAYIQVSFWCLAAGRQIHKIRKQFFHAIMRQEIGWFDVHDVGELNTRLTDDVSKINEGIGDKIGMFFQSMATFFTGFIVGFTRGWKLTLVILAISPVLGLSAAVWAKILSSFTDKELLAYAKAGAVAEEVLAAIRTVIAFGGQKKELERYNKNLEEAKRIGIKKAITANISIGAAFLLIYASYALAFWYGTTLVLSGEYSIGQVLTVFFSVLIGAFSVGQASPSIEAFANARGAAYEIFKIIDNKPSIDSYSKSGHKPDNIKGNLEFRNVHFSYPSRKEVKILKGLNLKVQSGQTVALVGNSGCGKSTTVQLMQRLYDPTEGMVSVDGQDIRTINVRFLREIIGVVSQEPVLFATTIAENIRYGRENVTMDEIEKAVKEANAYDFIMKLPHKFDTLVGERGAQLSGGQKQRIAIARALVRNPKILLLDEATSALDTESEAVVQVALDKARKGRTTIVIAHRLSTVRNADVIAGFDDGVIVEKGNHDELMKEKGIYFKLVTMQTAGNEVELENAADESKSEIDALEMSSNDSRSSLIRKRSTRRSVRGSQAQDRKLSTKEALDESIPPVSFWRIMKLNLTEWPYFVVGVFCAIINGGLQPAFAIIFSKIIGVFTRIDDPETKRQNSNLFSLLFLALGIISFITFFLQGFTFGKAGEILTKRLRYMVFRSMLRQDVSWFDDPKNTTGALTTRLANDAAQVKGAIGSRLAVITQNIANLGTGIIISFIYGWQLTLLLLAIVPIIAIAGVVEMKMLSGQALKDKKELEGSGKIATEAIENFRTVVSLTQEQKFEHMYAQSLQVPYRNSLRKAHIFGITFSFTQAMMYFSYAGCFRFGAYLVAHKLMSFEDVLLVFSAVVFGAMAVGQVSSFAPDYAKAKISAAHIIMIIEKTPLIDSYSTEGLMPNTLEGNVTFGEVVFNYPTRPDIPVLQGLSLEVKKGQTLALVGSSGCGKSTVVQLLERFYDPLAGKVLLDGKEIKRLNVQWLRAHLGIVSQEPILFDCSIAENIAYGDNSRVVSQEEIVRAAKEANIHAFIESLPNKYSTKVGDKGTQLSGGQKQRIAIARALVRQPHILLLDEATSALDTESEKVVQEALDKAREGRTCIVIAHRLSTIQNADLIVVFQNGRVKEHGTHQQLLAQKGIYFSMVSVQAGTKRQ

[2] = Solubility studies in distilled deionized water; type: physicochemical; details: thermodynamic from solid

MRP2, sequence (Q92887 whole entry): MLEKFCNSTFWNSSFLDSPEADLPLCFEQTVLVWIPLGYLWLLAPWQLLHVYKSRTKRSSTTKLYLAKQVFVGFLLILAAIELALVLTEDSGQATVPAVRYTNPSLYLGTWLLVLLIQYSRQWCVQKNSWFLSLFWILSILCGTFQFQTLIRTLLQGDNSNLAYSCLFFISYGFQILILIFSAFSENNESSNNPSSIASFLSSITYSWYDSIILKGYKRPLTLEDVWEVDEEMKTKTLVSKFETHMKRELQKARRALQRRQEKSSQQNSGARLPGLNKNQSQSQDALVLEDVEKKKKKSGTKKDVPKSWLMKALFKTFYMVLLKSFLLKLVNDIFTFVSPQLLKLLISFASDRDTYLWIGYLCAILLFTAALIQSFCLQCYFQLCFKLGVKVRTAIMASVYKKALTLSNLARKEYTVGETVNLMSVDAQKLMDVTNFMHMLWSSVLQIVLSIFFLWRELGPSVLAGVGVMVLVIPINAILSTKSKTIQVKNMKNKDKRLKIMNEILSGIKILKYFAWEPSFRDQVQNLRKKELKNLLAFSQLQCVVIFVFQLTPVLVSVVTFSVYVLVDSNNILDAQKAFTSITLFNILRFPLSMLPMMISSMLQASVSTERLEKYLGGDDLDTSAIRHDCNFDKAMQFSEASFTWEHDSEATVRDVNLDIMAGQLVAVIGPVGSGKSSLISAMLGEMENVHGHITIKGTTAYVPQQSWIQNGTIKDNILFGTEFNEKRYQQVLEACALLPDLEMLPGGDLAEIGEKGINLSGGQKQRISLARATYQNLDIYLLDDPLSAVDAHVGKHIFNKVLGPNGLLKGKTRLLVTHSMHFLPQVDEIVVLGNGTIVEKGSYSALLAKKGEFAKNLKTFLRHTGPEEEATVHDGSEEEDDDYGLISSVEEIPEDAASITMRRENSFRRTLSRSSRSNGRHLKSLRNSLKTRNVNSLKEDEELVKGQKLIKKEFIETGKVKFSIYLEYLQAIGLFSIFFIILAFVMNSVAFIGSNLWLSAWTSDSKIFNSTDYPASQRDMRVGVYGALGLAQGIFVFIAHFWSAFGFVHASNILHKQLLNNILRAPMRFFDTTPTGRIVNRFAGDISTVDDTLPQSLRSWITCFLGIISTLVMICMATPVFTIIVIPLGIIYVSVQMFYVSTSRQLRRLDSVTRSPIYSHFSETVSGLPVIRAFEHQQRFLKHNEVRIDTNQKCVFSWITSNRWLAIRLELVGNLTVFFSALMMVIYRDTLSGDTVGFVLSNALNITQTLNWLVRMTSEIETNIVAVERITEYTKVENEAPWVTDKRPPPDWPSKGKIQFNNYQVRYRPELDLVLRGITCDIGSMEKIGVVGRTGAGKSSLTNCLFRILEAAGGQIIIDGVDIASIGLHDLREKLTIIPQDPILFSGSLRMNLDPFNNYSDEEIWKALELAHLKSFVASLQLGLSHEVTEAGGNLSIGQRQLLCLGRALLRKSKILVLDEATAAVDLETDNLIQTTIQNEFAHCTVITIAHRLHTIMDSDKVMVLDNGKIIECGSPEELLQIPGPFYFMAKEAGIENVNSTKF

- [3H]-LPV uptake with increasing concentrations of unlabelled compound (MRP2): dramatically elevated
- [3H]-LPV uptake with increasing concentrations of unlabelled compound (P-gp): dramatically elevated
- solubility at 24 h [2]: 49 ± 3 µg/mL (≈ 77.9 µM)
SMILES: Cc1cccc(C)c1OCC(=O)N[C@@H](Cc1ccccc1)[C@@H](O)C[C@H](Cc1ccccc1)NC(=O)[C@H](C(C)C)N1CCCNC1=O [LPV, Lopinavir]
- variation in [3H]-L-His uptake in presence of compound (PHT1): no such variation
- mean residential time (MRT) ([1]; LPV itself dosed orally, rats): 188 min
- mean residential time (MRT) of regenerated LPV ([1]; regenerated after oral Val-Ile-LPV, rats): 604 min
- Area under the curve (AUC) of administered compound ([1]; single oral dose, Sprague Dawley rats): 177 ± 5 µmol·min/L
- reduction in number of viable cells (MDCKII-WT cells; 100 µM, 4h incubation, MDCK-WT cells): Approximately 13%
- reduction in number of viable cells / cell viability (MDCKII-WT cells; 200 µM, 4h incubation, MDCK-WT cells): ~36%
- Cytotoxicity (MDCKII-WT cells; 5–50 µM, 4h incubation, MDCK-WT cells): no cytotoxic effects
- variation in [3H]-GlySar uptake in presence of compound (PepT1; 25µM, MDCK-MDR1, MDCK-MRP2, Caco-2): no such variation

SMILES: CN(CC(=O)O)C(=O)CN [GlySar, Glycylsarcosine] (H-Gly-[Sar]-OH)
- reduction in [3H]-GlySar uptake (PepT1; all cell lines (MDCK-MDR1, MDCK-MRP2, Caco-2), prodrug 25µM, cold GlySar 10mM): 75%

SMILES: CC(C)(C)CC(C)(C)c1ccc(OCCO)cc1 [Triton-X]
- decrease in absorbance compared to negative control (MDCKII-WT cells; 0.1% Triton-X, positive control): about 70%
